The source of these data is ChEMBL document CHEMBL1800068 (J Med Chem, 2011).

What is called EC50 is the concentration giving half of the maximal effect.

Activity calls are given as the source filed them. The rule behind the calls is not given here.

For assay [1], the target named is T1, Retinol-binding protein 4 (Homo sapiens, UniProt P02753). The assay can be described thus: Binding affinity to His-tagged recombinant human sRBP expressed in Escherichia coli BL21(DE3) assessed as disruption of sRBP-TTR protein interaction after 1 hr by SDS-PAGE and silver staining method. The procedure, abridged: (§1)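 Compound was 100 μM, or 1, 10, 20, 50 and 100 μM for dose–response. Control was 10 μM ROH with no compound. Released free sRBP in the flow-through was analysed by SDS-PAGE; each run done at least three times.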

For assay [2], the target named is T1, Retinol-binding protein 4. Nature of the assay: Binding affinity to His-tagged recombinant human sRBP expressed in Escherichia coli BL21(DE3) assessed as disruption of sRBP-TTR protein interaction at 1 to 100 uM after 1 hr by SDS-PAGE and silver staining method. The method in brief: as §1
For assay [3], the target named is T1, Retinol-binding protein 4. The assay can be described thus: Antagonist activity at His-tagged recombinant human sRBP […] assessed as disruption of ROH-sRBP-TTR protein interaction after 2 hr by TR-FRET assay. It is filed as functional. The procedure, abridged: (§2)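 Apo His-sRBP (P. pastoris-expressed), 5 nM, with 100 nM biotinylated native TTR, 100 nM streptavidin-APC and 1 nM europium anti-His antibody. Inhibitor held at 10 μM while ROH was titrated, in 20 mM Tris-HCl pH 7.4, 150 mM NaCl, 1 mM EDTA, 0.01% BSA, 0.02% Tween 20.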
(In general: In TR-FRET formats the signal depends on donor and acceptor labels being close together.)

Assay [4] deals with T1, Retinol-binding protein 4. The assay can be described thus: Antagonist activity at His-tagged recombinant human sRBP […] assessed as disruption of ROH-sRBP-TTR protein interaction after 2 hr by TR-FRET assay relative to control. It is filed as functional. The method in brief:
as §2

Assay [5] deals with T1, Retinol-binding protein 4. The assay can be described thus: Binding affinity to His-tagged recombinant human sRBP expressed in Pichia pastoris assessed as apparent dissociation constant after 5 mins by fluorescence spectrophotometric analysis. The conditions noted are these: read-out: Kd(app).
Assay [6] deals with T1, Retinol-binding protein 4. Nature of the assay: Binding affinity to immobilized His-tagged recombinant human sRBP assessed as inhibition of sRBP and detergent treated HEK293 membrane interaction at 10 uM after 1 hr by surface plasmon resonance assay. In general terms: Surface plasmon resonance follows binding to a sensor surface in real time, without labels.

In the case of `CC1=C(/C=C/C(C)=C/C=C/C(C)=C/C(=O)N2CCCC3CCCCC32)C(C)(C)CCC1` (centres undefined), the result in assay [1] was Active.

As for `CC1=C(/C=C/C(C)=C/C=C/C(C)=C/C(=O)N2CCS(=O)(=O)CC2)C(C)(C)CCC1`, in assay [1], the result was Active.

Turning to `CC(CCCC(C)CC(=O)Nc1ccc(O)cc1)CCC1C(C)CCCC1(C)C` (centres undefined), the result in assay [1] was Active.

On to `COCCOCC(=O)Nc1ccc(O)cc1`, for which, in assay [2], the result was inactive.

`COCCOc1ccc(NC(=O)/C=C(C)/C=C/C=C(C)/C=C/C2=C(C)CCCC2(C)C)cc1`: the outcome in assay [1] was Active.

On to `CC1=C(/C=C/C(C)=C/C=C/C(C)=C/C(=O)NCCC(C)(C)C)C(C)(C)CCC1`, for which the result in assay [1] was Active.

In the case of `CC1=C(/C=C/C(C)=C/C=C/C(C)=C/C(=O)N2CCCOCC2)C(C)(C)CCC1`, in assay [1], the outcome was Active.

Take `CC1=C(/C=C/C(C)=C/C=C/C(C)=C/C(=O)N2CCC(O)(c3ccccc3)CC2)C(C)(C)CCC1`: in assay [1], the outcome was Active.

Consider `CC1=C(/C=C/C(C)=C/C=C/C(C)=C/C(=O)Nc2ccc3c(c2)OCO3)C(C)(C)CCC1`, for which the outcome in assay [1] was Active.

For the compound `CCOc1ccc(NC(=O)/C=C(C)/C=C/C=C(C)/C=C/C2=C(C)CCCC2(C)C)cc1`, in assay [1], the result was Active.

Regarding `CC(C)(C)C(=O)Nc1ccc(O)cc1`, the outcome in assay [2] was inactive.

Consider `CC(C)c1ccc(CCCC(=O)Nc2ccc(O)cc2)cc1`, for which the result in assay [2] was inactive.

`CC(C)CC(=O)Nc1ccc(O)cc1`: in assay [2], the outcome was inactive.

Take `CC1=C(/C=C/C(C)=C/C=C/C(C)=C/C(=O)Nc2ccc(OCC(=O)N3CCCCC3)cc2)C(C)(C)CCC1`: in assay [1], the outcome was Active.

On to `CC1=C(/C=C/C(C)=C/C=C/C(C)=C/C(=O)NCc2cccnc2)C(C)(C)CCC1`, for which the result in assay [1] was Active.

Take `CC1=C(/C=C/C(C)=C/C=C/C(C)=C/C(=O)Nc2ccc(OCC(=O)N(C)C)cc2)C(C)(C)CCC1`: in assay [1], the outcome was Active.

With `CC1=C(/C=C/C(C)=C/C=C/C(C)=C/C(=O)N2CCCCCC2)C(C)(C)CCC1`, the outcome in assay [1] was Active.

With `CC1=C(/C=C/C(C)=C/C=C/C(C)=C/C(=O)NCCCOc2ccccc2)C(C)(C)CCC1`, in assay [1], the result was Active.

As for `CC(C)c1ccc(CCC(=O)Nc2ccc(O)cc2)cc1`, the outcome in assay [2] was inactive.

As to `CC1=C(/C=C/C(C)=C/C=C/C(C)=C/C(=O)N2CCC(F)(F)CC2)C(C)(C)CCC1`, the outcome in assay [1] was Active.

With `CC1=C(/C=C/C(C)=C/C=C/C(C)=C/C(=O)N2CCC(CCO)CC2)C(C)(C)CCC1`, the result in assay [1] was Active.

As for `CC1=C(/C=C/C(C)=C/C=C/C(C)=C/C(=O)NCc2ccc(Oc3ccccc3)cc2)C(C)(C)CCC1`, in assay [1], the outcome was Active.

In the case of `CC1=C(/C=C/C(C)=C/C=C/C(C)=C/C(=O)NCCO)C(C)(C)CCC1`, the outcome in assay [1] and in assay [6] was Active. Moreover, the EC50 in assay [3] is 145 nM. Besides, in assay [4], the Ratio EC50 was 2. The Kd in assay [5] was 214 nM.

`O=C(CCc1ccccc1)Nc1ccc(O)cc1`: the result in assay [2] was inactive.

Take `O=C(CCCCc1ccccc1)Nc1ccc(O)cc1`: the result in assay [2] was inactive.

For the compound `CC(C)CCCC(=O)Nc1ccc(O)cc1`, the result in assay [2] was inactive.

On to `CC(C)CCC(=O)Nc1ccc(O)cc1`, for which the result in assay [2] was inactive.

On to `O=C(CCCCCc1ccccc1)Nc1ccc(O)cc1`, for which the result in assay [2] was inactive.

Regarding `CC1=C(/C=C/C(C)=C/C=C/C(C)=C/C(=O)NCc2ccc3c(c2)OCO3)C(C)(C)CCC1`, in assay [1], the result was Active.

Consider `CC(C)=CC(=O)Nc1ccc(O)cc1`, for which the outcome in assay [2] was inactive.

Consider `CC1=C(/C=C/C(C)=C/C=C/C(C)=C/C(=O)NCc2ccc(Cl)cc2)C(C)(C)CCC1`, for which the outcome in assay [1] was Active.

For `C=CC(=O)Nc1ccc(O)cc1`, the outcome in assay [2] was inactive.

In the case of `COc1cccc(NC(=O)/C=C(C)/C=C/C=C(C)/C=C/C2=C(C)CCCC2(C)C)c1`, the result in assay [1] was Active.

As for `CC1=C(/C=C/C(C)=C/C=C/C(C)=C/C(=O)NCc2ccc(F)cc2)C(C)(C)CCC1`, the result in assay [1] was Active.

Consider `CCCCC(=O)Nc1ccc(O)cc1`, for which the outcome in assay [2] was inactive.

Regarding `CC1=C(/C=C/C(C)=C/C=C/C(C)=C/C(=O)Nc2ccc(OCC(=O)NCCO)cc2)C(C)(C)CCC1`, the outcome in assay [1] was Active.

For `CC(C)=CCC/C(C)=C/C(=O)Nc1ccc(O)cc1`, in assay [2], the result was inactive.

Turning to `CC1=C(/C=C/C(C)=C/C=C/C(C)=C/C(=O)NCC2CC2)C(C)(C)CCC1`, in assay [1], the result was Active.

As to `COc1cc(NC(=O)/C=C(C)/C=C/C=C(C)/C=C/C2=C(C)CCCC2(C)C)cc(OC)c1OC`, the result in assay [1] was Active.

As to `CC1=C(/C=C/C(C)=C/C=C/C(C)=C/C(=O)N2CCC(Cc3ccccc3)CC2)C(C)(C)CCC1`, the outcome in assay [1] was Active.

Turning to `CC1=C(/C=C/C(C)=C/C=C/C(C)=C/C(=O)Nc2ccccc2)C(C)(C)CCC1`, in assay [1], the result was Active.

As for `COc1ccc(CNC(=O)/C=C(C)/C=C/C=C(C)/C=C/C2=C(C)CCCC2(C)C)cc1`, the result in assay [1] was Active.

Turning to `COc1cccc(CNC(=O)/C=C(C)/C=C/C=C(C)/C=C/C2=C(C)CCCC2(C)C)c1`, the outcome in assay [1] was Active.

In the case of `COCCC(=O)Nc1ccc(O)cc1`, the result in assay [2] was inactive.

In the case of `CC1=C(/C=C/C(C)=C/C=C/C(C)=C/C(=O)N2CCOCC2)C(C)(C)CCC1`, the outcome in assay [1] and in assay [6] was Active. Besides, the EC50 in assay [3] was determined as 154 nM. In addition, the Ratio EC50 in assay [4] worked out at 2. In addition, the Kd in assay [5] was determined as 227 nM.

Take `COc1ccccc1CNC(=O)/C=C(C)/C=C/C=C(C)/C=C/C1=C(C)CCCC1(C)C`: the outcome in assay [1] was Active.

Regarding `CC1=C(/C=C/C(C)=C/C=C/C(C)=C/C(=O)NCc2ccccn2)C(C)(C)CCC1`, in assay [1], the outcome was Active.

On to `CC1=C(/C=C/C(C)=C/C=C/C(C)=C/C(=O)N2CCC(O)CC2)C(C)(C)CCC1`, for which the outcome in assay [1] was Active.

On to `CC1=C(/C=C/C(C)=C/C=C/C(C)=C/C(=O)Nc2ccc(N(C)C)cc2)C(C)(C)CCC1`, for which the Activity result in assay [1] was “Dose-dependent effect”. Further, the EC50 in assay [3] came out at 954 nM. For the same compound, the Ratio EC50 in assay [4] turned out to be 15. Moreover, the Kd in assay [5] turned out to be 98 nM. Also, the result in assay [6] was Active.

For `CC1=C(/C=C/C(C)=C/C=C/C(C)=C/C(=O)N2CCC3CCCCC3C2)C(C)(C)CCC1` (centres undefined), in assay [1], the outcome was Active.

For `CC1=C(/C=C/C(C)=C/C=C/C(C)=C/C(=O)NC2CC2)C(C)(C)CCC1`, the outcome in assay [1] was Active.

Take `CC1=C(/C=C/C(C)=C/C=C/C(C)=C/C(=O)Nc2ccc(OCC(=O)O)cc2)C(C)(C)CCC1`: the result in assay [1] was Active.

Turning to `CC1=C(/C=C/C(C)=C/C=C/C(C)=C/C(=O)N2CCC(F)CC2)C(C)(C)CCC1`, the result in assay [1] was Active.

For `CC1=C(/C=C/C(C)=C/C=C/C(C)=C/C(=O)N2CCN(c3ccc(C)cc3)CC2)C(C)(C)CCC1`, the outcome in assay [1] was Active.

On to `CC1=C(/C=C/C(C)=C/C=C/C(C)=C/C(=O)NC2CCCCC2)C(C)(C)CCC1`, for which the result in assay [1] was Active.

In the case of `COc1ccc(CCCC(=O)Nc2ccc(O)cc2)cc1`, in assay [2], the outcome was inactive.

`CC(C)(C)CC(=O)Nc1ccc(O)cc1`: the outcome in assay [2] was inactive.

Consider `O=C(Cc1ccccc1)Nc1ccc(O)cc1`, for which, in assay [2], the result was inactive.

For the compound `O=C(CCCc1ccccc1)Nc1ccc(O)cc1`, the outcome in assay [2] was inactive.

For `CCOC(=O)CNC(=O)/C=C(C)/C=C/C=C(C)/C=C/C1=C(C)CCCC1(C)C`, the outcome in assay [1] was Active.

Take `CC1=C(/C=C/C(C)=C/C=C/C(C)=C/C(=O)NCC(O)CO)C(C)(C)CCC1` (centres undefined): the result in assay [1] and in assay [6] was Active. Besides, in assay [3], the EC50 was 171 nM. Further, the Ratio EC50 in assay [4] is 2. Moreover, the Kd in assay [5] was 178 nM.

Consider `COc1ccc(CCC(=O)Nc2ccc(O)cc2)cc1`, for which the outcome in assay [2] was inactive.

With `CC1=C(/C=C/C(C)=C/C=C/C(C)=C\C(=O)Nc2ccc(O)cc2)C(C)(C)CCC1`, the outcome in assay [1] and in assay [6] was Active.

`COc1ccc(CC(=O)Nc2ccc(O)cc2)cc1`: in assay [2], the result was inactive.

On to `COc1ccc(NC(=O)/C=C(C)/C=C/C=C(C)/C=C/C2=C(C)CCCC2(C)C)cc1`, for which the outcome in assay [1] was Active.

For `CC1=C(/C=C/C(C)=C/C=C/C(C)=C/C(=O)N2CCCCC2)C(C)(C)CCC1`, the outcome in assay [1] was Active.

On to `CC1=C(/C=C/C(C)=C/C=C/C(C)=C/C(=O)NCc2ccccc2)C(C)(C)CCC1`, for which the outcome in assay [1] was Active.
